Test results from ChEMBL document CHEMBL1148432, “PDE2 inhibition by the PI3 kinase inhibitor LY294002 and analogues” (Bioorg Med Chem Lett, 2004).

Target: Phosphodiesterase 3 (Homo sapiens, UniProt Q14432+Q13370)
Assay: Inhibition of human platelet phosphodiesterase 3
In short: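 PDE3 was separated from PDE2 in human platelet lysate by anion-exchange chromatography. It was assayed under conditions optimal for that isozyme, with the AMP product quantified by reverse-phase HPLC.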

SMILES	IC50 [µM]
O=c1cc(N2CCOCC2)oc2c(-c3ccccc3)cccc12 [LY-294002]	100

Target: T1, cGMP-dependent 3',5'-cyclic phosphodiesterase (Homo sapiens, UniProt O00408)
T1 sequence (O00408 whole entry): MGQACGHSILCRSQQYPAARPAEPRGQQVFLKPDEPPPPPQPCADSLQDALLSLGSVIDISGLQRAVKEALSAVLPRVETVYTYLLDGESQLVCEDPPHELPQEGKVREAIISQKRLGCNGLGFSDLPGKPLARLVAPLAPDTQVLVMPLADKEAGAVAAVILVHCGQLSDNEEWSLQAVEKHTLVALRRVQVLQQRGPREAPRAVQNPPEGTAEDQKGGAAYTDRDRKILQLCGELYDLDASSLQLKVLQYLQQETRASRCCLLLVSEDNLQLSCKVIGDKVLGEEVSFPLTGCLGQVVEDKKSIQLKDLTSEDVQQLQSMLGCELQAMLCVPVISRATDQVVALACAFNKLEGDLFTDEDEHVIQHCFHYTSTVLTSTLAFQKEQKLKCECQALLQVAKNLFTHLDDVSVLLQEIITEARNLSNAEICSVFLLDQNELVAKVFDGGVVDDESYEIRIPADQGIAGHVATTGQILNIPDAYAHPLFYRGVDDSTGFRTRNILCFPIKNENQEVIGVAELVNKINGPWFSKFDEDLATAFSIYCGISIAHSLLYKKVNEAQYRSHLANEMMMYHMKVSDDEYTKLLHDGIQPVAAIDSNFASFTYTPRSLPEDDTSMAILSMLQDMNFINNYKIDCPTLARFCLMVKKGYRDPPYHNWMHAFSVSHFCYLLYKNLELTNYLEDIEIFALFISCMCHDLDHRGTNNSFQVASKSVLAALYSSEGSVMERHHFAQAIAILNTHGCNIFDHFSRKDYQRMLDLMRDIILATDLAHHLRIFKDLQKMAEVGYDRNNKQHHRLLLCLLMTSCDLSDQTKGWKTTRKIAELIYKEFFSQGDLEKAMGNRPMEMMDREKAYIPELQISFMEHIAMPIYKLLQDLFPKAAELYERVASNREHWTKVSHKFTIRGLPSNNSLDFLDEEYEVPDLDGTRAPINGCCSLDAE
Assay: Inhibitory activity against human platelet phosphodiesterase 2 at 50 uM expressed as percent basal value
In short: (§1)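 PDE2 was purified from human platelet lysate by anion-exchange chromatography. The enzyme was premixed in HEPES buffer with cGMP and inhibitor or DMSO for 90 s at 37 °C, then started with cAMP substrate. The reaction was stopped after 5 min by heating at 100 °C for 3 min. AMP was measured by reverse-phase HPLC at 254 nm against standards and expressed as % of DMSO control (mean ± SE, n ≥ 3).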

SMILES	Remaining activity (% of control) [%]
O=c1cc(N2CCOCC2)oc2cc(C#Cc3ccccc3)ccc12	92
COc1cc(-c2ccc(Cl)cc2)c2oc(N3CCOCC3)cc(=O)c2c1	67
O=c1cc(N2CCOCC2)oc2cc(OCc3cccnc3)ccc12	22
O=c1cc(N2CCOCC2)oc2c(-c3ccccc3C(F)(F)F)cccc12	43
O=c1cc(N2CCOCC2)oc2cc(-c3ccccc3)ccc12	9
O=c1cc(N2CCOCC2)oc2c(O)cccc12	19
O=c1cc(N2CCOCC2)oc2c(-c3ccccc3)cc(O)cc12	69
Cc1c(OCc2cccnc2)ccc2c(=O)cc(N3CCOCC3)oc12	35
COc1cc(-c2ccccc2Cl)c2oc(N3CCOCC3)cc(=O)c2c1	78
COc1cc(-c2cccc(Cl)c2)c2oc(N3CCOCC3)cc(=O)c2c1	87
O=c1cc(N2CCOCC2)oc2c(OCc3ccccc3)cccc12	40
O=c1cc(N2CCOCC2)oc2c(-c3ccc(F)cc3)cccc12	43
O=c1cc(N2CCOCC2)oc2cc(OCc3ccccc3)ccc12	12
Cc1c(C#Cc2ccccc2)ccc2c(=O)cc(N3CCOCC3)oc12	44
Cc1cc(-c2ccccc2)c2oc(N3CCOCC3)cc(=O)c2c1	60
COc1cccc2c(=O)cc(N3CCOCC3)oc12	20
O=c1cc(N2CCOCC2)oc2c(OCc3cccnc3)cccc12	35
O=c1cc(N2CCOCC2)oc2c(C#Cc3ccccc3)cccc12	93
COc1ccc2oc(N3CCOCC3)cc(=O)c2c1	38
O=c1cc(N2CCOCC2)oc2c(-c3ccccc3Cl)cccc12	62
CCc1cc(-c2ccccc2)c2oc(N3CCOCC3)cc(=O)c2c1	47
Cc1c(-c2ccccc2)ccc2c(=O)cc(N3CCOCC3)oc12	31
COc1ccccc1-c1cccc2c(=O)cc(N3CCOCC3)oc12	47
O=c1cc(N2CCOCC2)oc2c(CCc3ccccc3)cccc12	43
Cc1ccccc1-c1cccc2c(=O)cc(N3CCOCC3)oc12	47
Cc1c(OCc2ccccc2)ccc2c(=O)cc(N3CCOCC3)oc12	38
O=c1cc(N2CCOCC2)oc2c(-c3ccccc3)cccc12 [LY-294002]	54
O=c1cc(N2CCOCC2)oc2c(-c3ccc(Oc4ccccc4)cc3)cccc12	75
COc1cc(-c2ccccc2)c2oc(N3CCOCC3)cc(=O)c2c1	75

Target: T1, cGMP-dependent 3',5'-cyclic phosphodiesterase
Assay: Inhibition of human platelet phosphodiesterase 2
In short: as §1

SMILES	IC50 [µM]
COc1cc(-c2cccc(Cl)c2)c2oc(N3CCOCC3)cc(=O)c2c1	9
O=c1cc(N2CCOCC2)oc2c(C#Cc3ccccc3)cccc12	6
CCCCCC[C@@H]([C@@H](C)O)n1cnc2c(N)ncnc21 [EHNA]	5
O=c1cc(N2CCOCC2)oc2c(-c3ccccc3)cccc12 [LY-294002]	40
